# Results as given in ChEMBL document CHEMBL3286210, “Discovery of 3-aryl-3-ethoxypropanoic acids as orally active GPR40 agonists” (Bioorg Med Chem Lett, 2014).
# pEC50: −log10 of the molar value. Activity calls are given as the source filed them. No cut-off for these calls is given here.
# Assays:
# Rattus norvegicus [1] = assay: Antidiabetic activity in diabetic Zucker fatty rat model assessed as reduction of blood glucose level at 10 mg/kg, po administered 30 mins prior to glucose challenge by oral glucose tolerance test; assay type: functional, organism-based; set-up: dose 10 mg/kg
# How it was run: (§1)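 Nine-week-old Zucker fatty rats fasted overnight; vehicle or compound given orally (1–10 mg/kg) 30 min before oral glucose load of 2 g/kg; blood sampled for plasma glucose and insulin; mean ± S.E., n = 6.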
# [2] = biological target: Free fatty acid receptor 1 (Rattus norvegicus, UniProt Q8K3T4); assay: Agonist activity at rat GPR40 expressed in CHO cells by calcium flux assay; assay type: functional, cell-based
# Chain of Free fatty acid receptor 1 (Rattus norvegicus, UniProt Q8K3T4) (Q8K3T4 whole entry): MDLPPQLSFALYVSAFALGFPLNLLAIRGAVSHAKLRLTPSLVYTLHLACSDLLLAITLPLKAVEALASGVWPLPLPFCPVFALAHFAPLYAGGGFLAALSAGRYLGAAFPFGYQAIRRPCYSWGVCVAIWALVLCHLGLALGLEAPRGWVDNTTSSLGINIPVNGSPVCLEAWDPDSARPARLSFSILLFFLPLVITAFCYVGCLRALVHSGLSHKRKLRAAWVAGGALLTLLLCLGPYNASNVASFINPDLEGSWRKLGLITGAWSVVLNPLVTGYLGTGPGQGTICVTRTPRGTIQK
# How it was run: (§2)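 Intracellular calcium flux read in CHO cells transfected with GPR40; values are means of two or three independent experiments.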
# [3] = biological target: Free fatty acid receptor 1 (Homo sapiens, UniProt O14842); assay: Agonist activity at human GPR40 expressed in CHO cells by calcium flux assay; assay type: functional, cell-based; how it was run: as §2
# Chain of Free fatty acid receptor 1 (Homo sapiens, UniProt O14842) (O14842 whole entry): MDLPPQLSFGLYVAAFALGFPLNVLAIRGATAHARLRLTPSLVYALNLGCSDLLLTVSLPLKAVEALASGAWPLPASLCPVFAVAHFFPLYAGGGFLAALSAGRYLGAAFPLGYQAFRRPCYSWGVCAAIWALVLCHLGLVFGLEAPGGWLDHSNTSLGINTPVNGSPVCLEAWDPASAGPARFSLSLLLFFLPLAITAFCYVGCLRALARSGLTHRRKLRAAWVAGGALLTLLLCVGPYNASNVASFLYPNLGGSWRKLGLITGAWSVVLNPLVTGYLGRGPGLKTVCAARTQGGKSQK
# [4] = Lipophilicity, log D of the compound at pH 7.4; assay type: physicochemical; details: buffer
# [5] = Oral bioavailability in F344 rat; assay type: ADME, organism-based; details: in vivo
# How it was run: (§3)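 F344 rats; single dose given iv at 10 mg/kg or orally at 10 mg/kg (some compounds iv 2 mg/kg and po 3 mg/kg); plasma drug levels used to derive pharmacokinetic parameters.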
# Homo sapiens = organism: Homo sapiens; assay: Inhibition of mitochondrial respiratory chain complex 1 (unknown origin) at 100 uM
# How it was run: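 Compound tested at 100 μM. Read-out is percent inhibition of mitochondrial respiratory chain complex 1.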
# [6] = Volume of distribution at steady state in F344 rat at 2 mg/kg, iv; assay type: ADME, organism-based; set-up: dose 2 mg/kg, route intravenous; details: in vivo, read-out: Vdss
# How it was run: (§4)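 F344 rats, single iv dose of 2 mg/kg, plasma pharmacokinetic parameters determined.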
# [7] = Cmax in diabetic Zucker fatty rat model measured during OGTT at 3 mg/kg, po administered 30 mins prior to glucose challenge; assay type: ADME, organism-based; set-up: dose 3 mg/kg, route oral; details: in vivo
# How it was run: (§5)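 Plasma exposure (Cmax, AUC) measured during OGTT in overnight-fasted Zucker fatty rats dosed orally 30 min before a 2 g/kg glucose challenge.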
# [8] = AUC in F344 rat at 3 mg/kg, po; assay type: ADME, organism-based; set-up: dose 3 mg/kg, route oral; details: plasma
# [9] = Half life in F344 rat at 2 mg/kg, iv; assay type: ADME, organism-based; set-up: dose 2 mg/kg, route intravenous; details: in vivo; how it was run: as §4
# MIN6 = assay: Insulinotropic effect in mouse MIN6 cells in presence of 25 mM glucose; assay type: functional, cell-based
# How it was run: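 MIN6 mouse insulinoma cells exposed to compound from 0.001 to 10 µM with 25 mM glucose; insulin secreted into medium measured; mean ± S.E. of 4 wells.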
# [10] = AUC in diabetic Zucker fatty rat model measured during OGTT at 1 mg/kg, po administered 30 mins prior to glucose challenge; assay type: ADME, organism-based; set-up: dose 1 mg/kg, route oral; details: in vivo
# How it was run: (§6)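 9-week-old Zucker fatty rats were fasted overnight and given vehicle or compound orally 30 min before an oral glucose tolerance test with a 2 g/kg glucose challenge. Blood was sampled during the OGTT, and plasma exposure was reported as Cmax (µg/ml) and AUC (µg h/ml).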
# Rattus norvegicus [11] = assay: Antidiabetic activity in diabetic Zucker fatty rat model assessed as increase in insulin level measured during OGTT at 1 to 10 mg/kg, po administered 30 mins prior to glucose challenge; assay type: functional, organism-based; how it was run: as §1
# [12] = Cmax in diabetic Zucker fatty rat model measured during OGTT at 10 mg/kg, po administered 30 mins prior to glucose challenge; assay type: ADME, organism-based; set-up: dose 10 mg/kg, route oral; details: in vivo; how it was run: as §5
# [13] = Oral bioavailability in F344 rat at 3 mg/kg; assay type: ADME, organism-based; details: in vivo
# How it was run: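 F344 rats. Bioavailability from an iv dose of 2 mg/kg paired with an oral dose of 3 mg/kg.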
# [14] = AUC in diabetic Zucker fatty rat model measured during OGTT at 3 mg/kg, po administered 30 mins prior to glucose challenge; assay type: ADME, organism-based; set-up: dose 3 mg/kg, route oral; details: in vivo; how it was run: as §6
# [15] = AUC in diabetic Zucker fatty rat model measured during OGTT at 10 mg/kg, po administered 30 mins prior to glucose challenge; assay type: ADME, organism-based; set-up: dose 10 mg/kg, route oral; details: in vivo; how it was run: as §6
# Rattus norvegicus [16] = assay: Antidiabetic activity in po dosed diabetic Zucker fatty rat model assessed as reduction of blood glucose level administered 30 mins prior to glucose challenge by oral glucose tolerance test; assay type: functional, organism-based; how it was run: as §1
# [17] = Clearance in F344 rat at 2 mg/kg, iv; assay type: ADME, organism-based; set-up: dose 2 mg/kg, route intravenous; details: in vivo; how it was run: as §4
# Rattus norvegicus [18] = assay: Antidiabetic activity in diabetic Zucker fatty rat model assessed as reduction of blood glucose level at 3 mg/kg, po administered 30 mins prior to glucose challenge by oral glucose tolerance test relative to sitagliptin; assay type: functional
# [19] = Cmax in diabetic Zucker fatty rat model measured during OGTT at 1 mg/kg, po administered 30 mins prior to glucose challenge; assay type: ADME, organism-based; set-up: dose 1 mg/kg, route oral; details: in vivo; how it was run: as §5
# [20] = Cmax in F344 rat at 3 mg/kg, po; assay type: ADME, organism-based; set-up: dose 3 mg/kg, route oral; details: in vivo
# How it was run: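 F344 rats, single oral dose of 3 mg/kg, plasma pharmacokinetic parameters determined.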
# [21] = Volume of distribution at steady state in F344 rat at 10 mg/kg, iv; assay type: ADME, organism-based; set-up: dose 10 mg/kg, route intravenous; details: in vivo, read-out: Vdss; how it was run: as §3
# [22] = Clearance in F344 rat at 10 mg/kg, iv; assay type: ADME, organism-based; set-up: dose 10 mg/kg, route intravenous; details: in vivo; how it was run: as §3
# [23] = Cmax in F344 rat at 10 mg/kg, po; assay type: ADME, organism-based; set-up: dose 10 mg/kg, route oral; details: in vivo; how it was run: as §3
# [24] = Half life in F344 rat at 10 mg/kg, iv; assay type: ADME, organism-based; set-up: dose 10 mg/kg, route intravenous; details: in vivo; how it was run: as §3
# [25] = Oral bioavailability in F344 rat at 10 mg/kg; assay type: ADME, organism-based; details: in vivo; how it was run: as §3
# [26] = AUC in F344 rat at 10 mg/kg, po; assay type: ADME, organism-based; set-up: dose 10 mg/kg, route oral; details: plasma; how it was run: as §3
Compound,pEC50 [2],pEC50 [3],logD [4],further results
N[C@@H](CC(=O)N1CCn2c(nnc2C(F)(F)F)C1)Cc1cc(F)c(F)cc1F,,,,Activity (Rattus norvegicus [1]): Active
Cc1cccc(C)c1-c1cccc(COc2cc3c(cn2)C(CC(=O)O)OC3)c1 (configuration not stated),6.72,7.31,,
Cc1cccc(C)c1-c1cccc(COc2ccc(CCC(=O)O)s2)c1,6.08,7.28,> 2.4,
COC(Cc1ccc(OCc2cccc(-c3c(C)cccc3C)c2)nc1)C(=O)O (configuration not stated),< 5.00,6.92,,
Cc1cccc(C)c1-c1cccc(COc2ccc(CC(C)C(=O)O)cn2)c1 (configuration not stated),5.68,7.19,,
CCOC(CC(=O)O)c1ccc(OCc2cccc(C)c2)cc1 (configuration not stated),7.11,7.46,,
Cc1cccc(C)c1-c1cccc(COc2ccc(CCC(=O)O)cc2)c1,7.74,8.17,> 3.3,bioavailability [5]: 0.9%; inhibition (Homo sapiens): 58%
Cc1cccc(C)c1-c1cccc(COc2ncc(CCC(=O)O)cn2)c1,5.85,6.89,2,
Cc1cccc(C)c1-c1cccc(COc2ccc(C(C)CC(=O)O)cn2)c1 (configuration not stated),6.49,8.00,3.3,inhibition (Homo sapiens): 39%
CCOC(CC(=O)O)c1ccc(OCc2ccccc2)nc1 (configuration not stated),6.12,6.64,0.7,inhibition (Homo sapiens): 1%
Cc1cccc(C)c1-c1cccc(COc2ncc(CCC(=O)O)s2)c1,6.27,7.19,,
CCOC(CC(=O)O)c1ccc(OCc2ccccc2C)cc1 (configuration not stated),7.10,7.70,1.2,Vd [6]: 0.16 L/kg; Cmax [7]: 14000 ng/mL; AUC [8]: 5300 ng·h/mL; half-life [9]: 22.2 min; Activity (MIN6): Dose-dependent effect; AUC at 0.5 h [10]: 4800 ng·h/mL; Activity (Rattus norvegicus [11]): Active; Cmax [12]: 51000 ng/mL; bioavailability [13]: 64%; AUC at 0.5 h [14]: 19000 ng·h/mL; AUC at 0.5 h [15]: 78000 ng·h/mL; inhibition (Homo sapiens): 6%; Activity (Rattus norvegicus [16]): Dose-dependent effect; clearance [17]: 6.17 mL/min/kg; fold change (FC) (Rattus norvegicus [18]): 3; Cmax [19]: 4100 ng/mL; Cmax [20]: 3300 ng/mL
Cc1cccc(C)c1-c1cccc(COc2cnc(CCC(=O)O)cn2)c1,7.80,8.42,2.5,
Cc1cc(CCC(=O)O)cnc1OCc1cccc(-c2c(C)cccc2C)c1,5.04,5.60,,
Cc1cccc(C)c1-c1cccc(COc2ccc(CCC(=O)O)nn2)c1,6.51,6.38,,
Cc1cccc(C)c1-c1cccc(COc2ccc(CC(F)C(=O)O)cn2)c1 (configuration not stated),6.60,8.07,,inhibition (Homo sapiens): 58%
O=C(O)CCc1ccc(NCc2cccc(Oc3ccccc3)c2)cc1 [GW9508],7.00,7.89,,
Cc1cccc(C)c1-c1cccc(COc2ccc(CCC(=O)O)c(C)n2)c1,5.96,7.09,,
Cc1cccc(C)c1-c1cccc(COc2ccc(CCC(=O)O)nc2)c1,6.68,7.15,2.4,
Cc1cc(OCc2cccc(-c3c(C)cccc3C)c2)ncc1CCC(=O)O,6.89,8.03,,
CCOC(CC(=O)O)c1ccc(OCc2ccc(C)cc2)cc1 (configuration not stated),6.54,6.43,,
Cc1cccc(C)c1-c1cccc(COc2ccc(C(F)CC(=O)O)cn2)c1 (configuration not stated),7.02,7.74,,inhibition (Homo sapiens): 91%
Cc1cccc(C)c1-c1cccc(COc2ccc(CCC(=O)O)cn2)c1,7.42,8.46,3,Vd [21]: 0.22 L/kg; clearance [22]: 20 mL/min/kg; Cmax [23]: 3500 ng/mL; half-life [24]: 14.4 min; bioavailability [25]: 24%; AUC [26]: 2000 ng·h/mL
CCOC(CC(=O)O)c1ccc(OCc2cccc(-c3c(C)cccc3C)c2)nc1 (configuration not stated),6.89,7.85,2.8,inhibition (Homo sapiens): 66%
